Test results taken from ChEMBL document CHEMBL3352237, “Synthesis and biological evaluation of novel peptide BF2 as an antibacterial agent against clinical isolates of vancomycin-resistant enterococci” (J Med Chem, 2014).

Assays:
[1] = test system: Enterococcus faecalis; test: Bactericidal activity against vancomycin-resistant Enterococcus faecalis clinical isolate 5642 after 24 hrs by two-fold serial dilution method; type: functional; settings: isolate 5642, 24 h
[2] = test system: Enterococcus faecium; test: Bactericidal activity against vancomycin-resistant Enterococcus faecium clinical isolate 12875 after 24 hrs by two-fold serial dilution method; type: functional; settings: isolate 12875, 24 h
[3] = test system: Enterococcus; test: Antibacterial activity against Enterococcus infected in Wistar albino rat assessed as reduction in cell count at 3 times MIC, iv after 1 hr relative to control; type: functional; design: scale not given: the % may be the effect or the level left
Procedure, shortened: (§1)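 Female Wistar albino rats, 40−45 days old, 125−150 g, 5 groups of 3. Enterococci were grown to log phase in MH broth, centrifuged at 1000g for 15 min, and diluted in PBS to 4 × 10^6 CFU/mL. Rats were inoculated i.v. and treated i.v. 1 h later with 12.5, 25 or 37.5 mg/kg peptide, PBS vehicle, or linezolid 25 mg/kg. Tail-vein blood taken 1 h post-treatment was plated on blood agar, incubated overnight at 37 °C, and colonies counted.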

[4] = test system: Enterococcus faecium; test: Bactericidal activity against vancomycin-resistant Enterococcus faecium clinical isolate 27/221 after 24 hrs by two-fold serial dilution method; type: functional; settings: isolate 27/221, 24 h
[5] = test system: Enterococcus faecium; test: Bactericidal activity against vancomycin-resistant Enterococcus faecium clinical isolate 31386 after 24 hrs by two-fold serial dilution method; type: functional; settings: isolate 31386, 24 h
[6] = test system: Enterococcus faecium; test: Antibacterial activity against vancomycin-resistant Enterococcus faecium clinical isolate 8/224 after overnight incubation by two-fold serial dilution method; type: functional
[7] = test system: Enterococcus faecium; test: Antibacterial activity against vancomycin-resistant Enterococcus faecium clinical isolate 5396 after overnight incubation by two-fold serial dilution method; type: functional
[8] = test system: Enterococcus faecalis; test: Bactericidal activity against vancomycin-resistant Enterococcus faecalis clinical isolate 21/235 after 24 hrs by two-fold serial dilution method; type: functional; settings: isolate 21/235, 24 h
[9] = test system: Enterococcus faecalis; test: Bactericidal activity against vancomycin-resistant Enterococcus faecalis clinical isolate 7670 after 24 hrs by two-fold serial dilution method; type: functional; settings: isolate 7670, 24 h
[10] = test system: Enterococcus faecalis; test: Antibacterial activity against vancomycin-resistant Enterococcus faecalis clinical isolate 27728 after overnight incubation by two-fold serial dilution method; type: functional
[11] = test system: Enterococcus faecalis; test: Bactericidal activity against vancomycin-resistant Enterococcus faecalis clinical isolate 6093 after 24 hrs by two-fold serial dilution method; type: functional; settings: isolate 6093, 24 h
[12] = test system: Enterococcus faecalis; test: Bactericidal activity against vancomycin-resistant Enterococcus faecalis clinical isolate 7846 after 24 hrs by two-fold serial dilution method; type: functional; settings: isolate 7846, 24 h
[13] = test system: Enterococcus faecalis; test: Antibacterial activity against vancomycin-resistant Enterococcus faecalis clinical isolate 7846 after overnight incubation by two-fold serial dilution method; type: functional
[14] = test system: Enterococcus faecium; test: Bactericidal activity against vancomycin-resistant Enterococcus faecium clinical isolate 12/266 after 24 hrs by two-fold serial dilution method; type: functional; settings: isolate 12/266, 24 h
[15] = test system: Enterococcus faecium; test: Bactericidal activity against vancomycin-resistant Enterococcus faecium clinical isolate 16475 after 24 hrs by two-fold serial dilution method; type: functional; settings: isolate 16475, 24 h
[16] = test system: Enterococcus faecium; test: Bactericidal activity against vancomycin-resistant Enterococcus faecium clinical isolate 30/48 after 24 hrs by two-fold serial dilution method; type: functional; settings: isolate 30/48, 24 h
[17] = test system: Enterococcus faecium; test: Bactericidal activity against vancomycin-resistant Enterococcus faecium clinical isolate 10177 after 24 hrs by two-fold serial dilution method; type: functional; settings: isolate 10177, 24 h
[18] = test system: Enterococcus faecalis; test: Antibacterial activity against vancomycin-resistant Enterococcus faecalis clinical isolate 7077 after overnight incubation by two-fold serial dilution method; type: functional
[19] = test system: Enterococcus faecium; test: Antibacterial activity against vancomycin-resistant Enterococcus faecium clinical isolate 18906 after overnight incubation by two-fold serial dilution method; type: functional
[20] = test system: Enterococcus faecium; test: Bactericidal activity against vancomycin-resistant Enterococcus faecium clinical isolate 8/224 after 24 hrs by two-fold serial dilution method; type: functional; settings: isolate 8/224, 24 h
[21] = test system: HEK293; test: Cytotoxicity against HEK293 cells at 100 to 400 uM after 48 to 72 hrs by MTT assay; type: cell-based; settings: human, hek293, 400 µM
[22] = test system: Enterococcus faecium; test: Bactericidal activity against vancomycin-resistant Enterococcus faecium clinical isolate 147969 after 24 hrs by two-fold serial dilution method; type: functional; settings: isolate 147969, 24 h
[23] = test system: Enterococcus faecium; test: Antibacterial activity against vancomycin-resistant Enterococcus faecium clinical isolate 147969 after overnight incubation by two-fold serial dilution method; type: functional
[24] = test system: Enterococcus faecium; test: Antibacterial activity against vancomycin-resistant Enterococcus faecium clinical isolate 27/221 after overnight incubation by two-fold serial dilution method; type: functional
[25] = test system: Enterococcus faecium; test: Antibacterial activity against vancomycin-resistant Enterococcus faecium clinical isolate 10177 after overnight incubation by two-fold serial dilution method; type: functional
[26] = test system: Enterococcus faecium; test: Bactericidal activity against vancomycin-resistant Enterococcus faecium clinical isolate […] after 24 hrs by two-fold serial dilution method; type: functional; settings: isolate 27/1691, 24 h
[27] = test system: Enterococcus faecium; test: Antibacterial activity against vancomycin-resistant Enterococcus faecium clinical isolate 12875 after overnight incubation by two-fold serial dilution method; type: functional
[28] = test system: Enterococcus faecium; test: Bactericidal activity against vancomycin-resistant Enterococcus faecium clinical isolate 17301 after 24 hrs by two-fold serial dilution method; type: functional; settings: isolate 17301, 24 h
[29] = test system: Enterococcus faecium; test: Antibacterial activity against vancomycin-resistant Enterococcus faecium clinical isolate 29/203 after overnight incubation by two-fold serial dilution method; type: functional
[30] = test system: Enterococcus faecalis; test: Antibacterial activity against vancomycin-resistant Enterococcus faecalis clinical isolate 5642 after overnight incubation by two-fold serial dilution method; type: functional
[31] = test system: Enterococcus faecium; test: Bactericidal activity against vancomycin-resistant Enterococcus faecium clinical isolate 28/211 after 24 hrs by two-fold serial dilution method; type: functional; settings: isolate 28/211, 24 h
[32] = test system: Enterococcus faecium; test: Antibacterial activity against vancomycin-resistant Enterococcus faecium clinical isolate 31176 after overnight incubation by two-fold serial dilution method; type: functional
[33] = test system: Enterococcus faecalis; test: Bactericidal activity against vancomycin-resistant Enterococcus clinical isolate assessed as log reduction at 2 times MIC after 60 to 120 mins by serial dilution method; type: functional
Procedure, shortened: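 Time-kill assay: enterococci exposed to peptide at 2× MIC, with viable counts read as log10 CFU/mL over a 60–120 min exposure. Run on ATCC 29212 and a clinical isolate.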

[34] = test system: Enterococcus faecalis; test: Bactericidal activity against vancomycin-resistant Enterococcus faecalis clinical isolate 5814 after 24 hrs by two-fold serial dilution method; type: functional; settings: isolate 5814, 24 h
[35] = test system: Enterococcus faecalis; test: Bactericidal activity against vancomycin-resistant Enterococcus faecalis clinical isolate 387702 after 24 hrs by two-fold serial dilution method; type: functional; settings: isolate 387702, 24 h
[36] = test system: Enterococcus; test: Antibacterial activity against vancomycin-resistant Enterococcus ATCC 51299 after 18 to 20 hrs by checkerboard titration method in presence of linezolid; type: functional
[37] = test system: Enterococcus faecalis; test: Antibacterial activity against vancomycin-resistant Enterococcus faecalis clinical isolate 22/203 after overnight incubation by two-fold serial dilution method; type: functional
[38] = test system: Enterococcus faecium; test: Bactericidal activity against vancomycin-resistant Enterococcus faecium clinical isolate 23/240 after 24 hrs by two-fold serial dilution method; type: functional; settings: isolate 23/240, 24 h
[39] = test system: Enterococcus; test: Antibacterial activity against Enterococcus infected in Wistar albino rat assessed as reduction in cell count at 2 times MIC, iv after 1 hr relative to control; type: functional; design: scale not given: the % may be the effect or the level left; procedure, shortened: as §1
[40] = test system: Enterococcus; test: Antibacterial activity against vancomycin-resistant Enterococcus clinical isolate after 18 to 20 hrs by checkerboard titration method in presence of vancomycin; type: functional
[41] = test system: Rattus norvegicus; test: Toxicity in Wistar albino rat infected with Enterococcus at MIC to 3 times MIC, iv; type: organism-based; settings: in vivo

H-RWRLLLLKKH-OH was tested, and the MBC [1] was 25 µg/mL, the MBC [2] was 25 µg/mL and the Activity [3] was 82%. It also gave an MBC [4] of 25 µg/mL, an MBC [5] of 25 µg/mL and an MIC [6] of 12.5 µg/mL. The MIC [7] was 6.25 µg/mL, the MBC [8] was 25 µg/mL and the MBC [9] was 25 µg/mL. It also gave an MIC [10] of 6.25 µg/mL, an MBC [11] of 25 µg/mL and an MBC [12] of 25 µg/mL. It also gave an MIC [13] of 12.5 µg/mL, an MBC [14] of 25 µg/mL and an MBC [15] of 25 µg/mL. The MBC [16] was 25 µg/mL, the MBC [17] was 25 µg/mL and the MIC [18] was 12.5 µg/mL. For the same substance, the MIC [19] was 12.5 µg/mL, the MBC [20] was 25 µg/mL and the Activity [21] was “Non-toxic”. For the same substance, the MBC [22] was 25 µg/mL, the MIC [23] was 12.5 µg/mL and the MIC [24] was 12.5 µg/mL. It also gave an MIC [25] of 12.5 µg/mL, an MBC [26] of 25 µg/mL and an MIC [27] of 12.5 µg/mL. The MBC [28] was 25 µg/mL, the MIC [29] was 12.5 µg/mL and the MIC [30] was 12.5 µg/mL. The MBC [31] was 25 µg/mL, the MIC [32] was 6.25 µg/mL and the MBC [33] was 25 µg/mL. For the same substance, the MBC [34] was 25 µg/mL, the MBC [35] was 25 µg/mL and the “fractional inhibitory concentration index (FICI)” value [36] was 2.1. For the same substance, the MIC [37] was 12.5 µg/mL, the MBC [38] was 25 µg/mL and the Activity [39] was 76%. The “fractional inhibitory concentration index (FICI)” value [40] was 0.25 and the Activity [41] was “Non-toxic”.
